Test [1] is described as follows: inhibitors of TNFa-induced NFkB p65 translocation, primary screen, imaging, HUVEC, MLSMR starter and 10KST1 sets (AID 438;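 active = inhibition above 20% together with a positive visual image hit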;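 note: compound added about 3h40 before a 20 min TNFalpha stimulation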;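 for inhibition: signal is the nuclear over cytoplasmic p65 intensity ratio per well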). As to conditions: HUVEC TNFa-induced p65 nuclear translocation; cell count: measured here: nuclei count (cytotoxicity indicator), at 2.08 µM; inhibition: at 2 µM, stronger effect = higher value, 0% TNFa-plus-vehicle, 100% no-TNFa wells.
The nature of test [2]: inhibitors of mutant huntingtin aggregation, primary screen, imaging, exon1htt(103Q)mCFP cells, high-content imaging (AID 483).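 For nuclei count: percent of the per-plate median nuclei count of sample wells.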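 Note: compound exposure lasted 3 days before fixation.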 As to conditions: exon1htt(103Q)mCFP cell line, aggregate imaging, at 2 µM; inhibition of aggregation: stronger effect = higher value; nuclei count: measured here: cell count, toxicity.
The nature of test [3]: inhibitors of E-selectin induction by TNFa, primary screen, imaging, HUVEC, immunofluorescence, MLSMR starter and 10KST1 sets (AID 487;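 active = visually confirmed hit in the image check and inhibition above 20%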;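 for inhibition: signal is fraction of cell area covered by stained E-selectin grains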;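 for nuclei count: 100% = median nuclei count of all wells on the same plate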). As to conditions: HUVEC TNFalpha-induced E-selectin immunofluorescence imaging, at 2 µM; inhibition: stronger effect = higher value; nuclei count: measured here: cell number, toxicity.
In test [4] the target is Voltage-gated potassium channel subunit beta-2 (Rattus norvegicus) (UniProt P62483). The test can be described thus: KvBeta enzyme negative modulators, primary screen, biochemical, NADPH fluorescence (AID 622;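 active = fluorescence slope higher than the sample average by over 3 SD, cut at about -0.22 in these data, passing the limit was not always enough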;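 note: slope of raw intensity against log time taken from 70 to 1610 s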). As to conditions: recombinant KvBeta, 4-cyanobenzaldehyde reduction, at 10 µM, stronger effect = higher value.
Chain of Voltage-gated potassium channel subunit beta-2 (Rattus norvegicus) (P62483 whole entry, looked up): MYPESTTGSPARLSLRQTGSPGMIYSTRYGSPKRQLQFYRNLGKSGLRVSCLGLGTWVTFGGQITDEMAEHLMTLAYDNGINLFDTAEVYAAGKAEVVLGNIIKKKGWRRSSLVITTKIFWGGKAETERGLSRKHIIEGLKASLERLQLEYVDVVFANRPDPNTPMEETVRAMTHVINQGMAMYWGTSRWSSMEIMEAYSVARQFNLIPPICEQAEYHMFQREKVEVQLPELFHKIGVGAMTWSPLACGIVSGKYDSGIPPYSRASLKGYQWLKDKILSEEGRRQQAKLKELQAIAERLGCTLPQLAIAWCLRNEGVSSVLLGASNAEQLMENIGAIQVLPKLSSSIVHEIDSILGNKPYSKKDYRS
Test [5] has the same target. As to the kind of experiment: KvBeta positive modulators, primary screen, biochemical, NADPH fluorescence (AID 623;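 active = NADPH fluorescence slope more negative than the mean of all samples by about 3 SD, 99.7% confidence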;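 note: fluorescence intensity change per second fitted from 20 to 320 s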). As to conditions: Recombinant KvBeta, NADPH fluorescence decrease slope, 10 min; at 10 µM; stronger effect = lower value.
The target in test [6] is Muscarinic acetylcholine receptor M4 (Homo sapiens) (UniProt P08173). As to the kind of experiment: compounds altering M4/GIRK thallium flux, either direction, primary screen, M4 allosteric agonist project, cell-based, HEK293 M4/GIRK, BTC-AM (AID 625;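 active = fluorescence slope after compound addition differing from the mean of all tested samples at 99.7% confidence, mostly higher but some lower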;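 note: thallium influx through GIRK channels coupled to M4 in HEK293 cells with BTC-AM dye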). As to conditions: at 10 µM, actives lie on both sides. In a few lines:
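Material: HEK293 cells with M4 receptor and GIRK channels; Times: cells overnight at 37 °C, BTC-AM loading 1 h, reads 2 min total; Technique: kinetic BTC-AM fluorescence sampled at 1 Hz, 10 s pre-addition baseline; Read-out basis: slope over 15–24 s of trace normalized to starting intensity; Controls: carbachol positive, DMSO negative.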

Test [7] in a line: inhibitors of Sendai virus-induced IRF3 signaling, primary screen, TLR/RLR signaling modifier project, cell-based, Sendai virus stimulus, luciferase, 10K MLSCN set (AID 602276;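 active = inhibition at or above 50% at 10 µM; inactive = inhibition below 50%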;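 note: firefly luciferase from ISG56 promoter only with Renilla not read in this screen; 0% = Sendai virus plus DMSO and 100% = medium plus DMSO without virus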). As to conditions: HEK293 RL24 IRF3 luciferase reporter, at 10 µM, stronger effect = higher value. (Reporter assays use an easily measured gene product as a stand-in for the process of interest.)
Test [8] in a line: inhibitors of poly I:C-induced TLR3 signaling, primary screen, cell-based, poly I:C stimulus, luciferase, 10K MLSCN set (AID 602277;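 active = inhibition of the reporter signal at or above 50%; inactive = inhibition below 50%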). As to conditions: HEK293-TLR3 RL24 IRF3 luciferase reporter, at 10 µM, stronger effect = higher value.

Structures are written as SMILES. Calls of active or inactive are those of the source.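 Rule for the calls, unless noted: active = visual image review flags a hit and inhibition of aggregation exceeds 20%; inconclusive = visual hit but inhibition at or below 20%; inactive = no hit on visual image review.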

Chain of Muscarinic acetylcholine receptor M4 (Homo sapiens) (P08173 whole entry, looked up): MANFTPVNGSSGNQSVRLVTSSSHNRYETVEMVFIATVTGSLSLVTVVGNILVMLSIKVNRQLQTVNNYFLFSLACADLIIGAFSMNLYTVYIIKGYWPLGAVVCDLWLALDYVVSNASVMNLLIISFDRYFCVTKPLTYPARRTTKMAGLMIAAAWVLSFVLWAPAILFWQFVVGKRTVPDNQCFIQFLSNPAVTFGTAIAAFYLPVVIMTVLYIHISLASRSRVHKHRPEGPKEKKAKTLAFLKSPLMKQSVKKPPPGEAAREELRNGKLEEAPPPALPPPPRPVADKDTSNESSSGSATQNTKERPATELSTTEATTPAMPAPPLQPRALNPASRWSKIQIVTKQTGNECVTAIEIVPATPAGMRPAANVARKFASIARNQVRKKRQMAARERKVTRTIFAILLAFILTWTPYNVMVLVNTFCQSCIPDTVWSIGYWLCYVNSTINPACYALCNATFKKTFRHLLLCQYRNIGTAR

Usually inhibition stands for the drop in the measured response relative to a control, in per cent. `NC1=NC(c2ccc(Cl)cc2)n2c(nc3ccccc32)N1` (centres undefined): the cell count in test [1] was found to be 780. The inhibition is 3.5% (inactive) in test [1], -15.2% (inactive) in test [3], 16.5% (inactive) in test [7] and 18.6% (inactive) in test [8]. Also, the inhibition of aggregation in test [2] is -8.4% (inactive). Moreover, the values for the nuclei count in test [2] and in test [3] were 125% and 113%, respectively. For the same molecule, the fluorescence slope in test [4] is -0.584 (inactive); in test [6], 0.00539 (inactive). In test [5], the NADPH fluorescence slope is 1.3e-05 (inactive).
Consider `COC(=O)C1=C(C)NC(C)=C(C(=O)OC)C1c1cc2cc(C)ccc2[nH]c1=O`, for which, in test [1], the cell count came to 509. The inhibition in test [1] was 11.1% (inactive); in test [3], -103% (inactive); in test [7], 18.9% (inactive); in test [8], 30.9% (inactive). Besides, in test [2], the inhibition of aggregation is -7.7% (inactive). Further, the nuclei count is 102% in test [2] and 136% in test [3]. The fluorescence slope is -0.493 (inactive) in test [4] and 0.00508 (inactive) in test [6]. Besides, the NADPH fluorescence slope in test [5] is -2.9e-05 (inactive).
Regarding `Cc1sc2ncnc(OCC(=O)N3CCN(S(=O)(=O)c4ccccc4)CC3)c2c1C`, the cell count in test [1] is 247. The inhibition in test [1] was -7.7% (inactive); in test [3] it was 16.8% (inactive); in test [7], 16.8% (inactive); in test [8], 15.1% (inactive). Besides, the inhibition of aggregation in test [2] was 11.8% (inactive). Also, the nuclei count was 90.7% in test [2] and 91.8% in test [3]. In addition, the fluorescence slope was -0.498 (inactive) in test [4] and 0.00565 (inactive) in test [6]. In addition, the NADPH fluorescence slope in test [5] is 3.8e-05 (inactive).
Turning to `CC1CCN(C(=O)c2cc(-c3ccc(Cl)c(Cl)c3)on2)CC1`, the cell count in test [1] came out at 435. Further, the inhibition in test [1] is 0.9% (inactive); in test [3] it was 6.5% (inactive); in test [7], -41% (inactive); in test [8] it was -89% (inactive). In test [2], the inhibition of aggregation is 4.2% (inactive). Also, the figures for the nuclei count in test [2] and in test [3] were 94% and 91.7%, respectively. Moreover, the fluorescence slope is -0.449 (inactive) in test [4] and 0.00453 (inactive) in test [6]. In test [5], the NADPH fluorescence slope is -3.4e-05 (inactive).
Regarding `C=CCn1c(=O)[nH]c2cc(C(=O)N3CCN(c4ccc(C(C)=O)cc4)CC3)ccc2c1=O`, the cell count in test [1] turned out to be 359. Further, the inhibition is -1.8% (inactive) in test [1], -161% (inactive) in test [3], -1.65% (inactive) in test [7] and -9.26% (inactive) in test [8]. Moreover, the inhibition of aggregation in test [2] is 20.3% (inactive). Further, the values for the nuclei count in test [2] and in test [3] were 101% and 106%, respectively. Further, the fluorescence slope was -0.464 (inactive) in test [4] and 0.00531 (inactive) in test [6]. Moreover, the NADPH fluorescence slope in test [5] is 1.5e-05 (inactive).
`CCCCOc1cccc(NC(=O)CSc2nccn2C)c1`: the cell count in test [1] was 397. Moreover, the inhibition is 2.5% (inactive) in test [1], 6.2% (inactive) in test [3], -4.33% (inactive) in test [7] and -42.2% (inactive) in test [8]. Also, the inhibition of aggregation in test [2] was 0.8% (inactive). The nuclei count was 96.8% in test [2] and 108% in test [3]. In addition, the fluorescence slope in test [4] is -0.318 (inactive); in test [6] it was 0.00562 (inactive). In addition, the NADPH fluorescence slope in test [5] was -3.3e-05 (inactive).
As to `O=S(=O)(c1ccc(Br)s1)N1CCCCC1`, the cell count in test [1] was determined as 479. The inhibition was -1.6% (inactive) in test [1], 0.6% (inactive) in test [3], 5.16% (inactive) in test [7] and 9.33% (inactive) in test [8]. In addition, in test [2], the inhibition of aggregation was -18.8% (inactive). Besides, the results for the nuclei count in test [2] and in test [3] were 100% and 106%, respectively. The fluorescence slope is -0.615 (inactive) in test [4] and 0.00346 (inactive) in test [6]. In addition, in test [5], the NADPH fluorescence slope was 4.4e-05 (inactive).
In the case of `CC(C(=O)Oc1ccc2c(c1)OCO2)N1C(=O)c2ccccc2C1=O` (centres undefined), the cell count in test [1] was 790. The inhibition is -10.1% (inactive) in test [1], -33.5% (inactive) in test [3], 23.3% (inactive) in test [7] and 27.7% (inactive) in test [8]. The inhibition of aggregation in test [2] is 9.8% (inactive). The results for the nuclei count in test [2] and in test [3] were 104% and 101%, respectively. Further, the figures for the fluorescence slope in test [4] and in test [6] were -0.609 (inactive) and 0.00538 (inactive), respectively. Also, in test [5], the NADPH fluorescence slope was -2.3e-05 (inactive).
For `COC(=O)c1cc(-c2c(C)nn(-c3ccccc3)c2C)n[nH]1`, the cell count in test [1] was 391. Moreover, the inhibition in test [1] was 1.1% (inactive); in test [3] it was 8.5% (inactive); in test [7], -13.2% (inactive); in test [8] it was -66.7% (inactive). Further, in test [2], the inhibition of aggregation is -8.1% (inactive). Moreover, the nuclei count came to 111% in test [2] and 95.5% in test [3]. Further, the fluorescence slope is -0.447 (inactive) in test [4] and 0.00494 (inactive) in test [6]. Besides, the NADPH fluorescence slope in test [5] is 2.5e-05 (inactive).
For `CN(C)CCCNC(=O)CCC1CCCCC1`, the cell count in test [1] turned out to be 333. Also, the inhibition in test [1] was -12.5% (inactive); in test [3] it was -132% (inactive); in test [7], 12% (inactive); in test [8], 21.1% (inactive). Moreover, the inhibition of aggregation in test [2] is -4% (inactive). Moreover, the nuclei count in test [2] is 103%; in test [3] it was 110%. Also, the figures for the fluorescence slope in test [4] and in test [6] were -0.277 (inactive) and 0.00526 (inactive), respectively. Moreover, the NADPH fluorescence slope in test [5] is -3.7e-05 (inactive).
As for `COc1ccc(-c2ccc(CCC(=O)O)n2NC(=O)c2cccs2)cc1`, the cell count in test [1] worked out at 645. Moreover, the inhibition was -3.5% (inactive) in test [1], -35.1% (inactive) in test [3], 2.14% (inactive) in test [7] and 42.4% (inactive) in test [8]. Moreover, in test [2], the inhibition of aggregation is -1.9% (inactive). The nuclei count turned out to be 108% in test [2] and 131% in test [3]. For the same molecule, the fluorescence slope was -0.464 (inactive) in test [4] and 0.00607 (inactive) in test [6]. In test [5], the NADPH fluorescence slope was -3.6e-05 (inactive).
On to `Cc1noc(C)c1CSc1nnc(-c2ccncc2)n1-c1cccc(Cl)c1C`, for which the cell count in test [1] came out at 344. For the same molecule, the inhibition is -2.1% (inactive) in test [1], 51.9% (inactive) in test [3], 10.2% (inactive) in test [7] and 34.9% (inactive) in test [8]. Also, in test [2], the inhibition of aggregation was -9% (inactive). In addition, the nuclei count in test [2] was 107%; in test [3], 74.2%. In addition, the fluorescence slope was -0.482 (inactive) in test [4] and 0.00492 (inactive) in test [6]. Besides, in test [5], the NADPH fluorescence slope was 5.5e-05 (inactive).
As for `COc1cc(OC)cc(-c2nc3cc(C)ccc3o2)c1`, the cell count in test [1] came to 424. Further, the inhibition in test [1] was 1.7% (inactive); in test [3] it was -55.4% (inactive); in test [7], -23.5% (inactive); in test [8], -45.9% (inactive). Further, the inhibition of aggregation in test [2] was -2% (inactive). Also, the nuclei count was found to be 90.1% in test [2] and 99.4% in test [3]. Besides, the fluorescence slope in test [4] was -0.55 (inactive); in test [6] it was 0.00552 (inactive). Moreover, the NADPH fluorescence slope in test [5] was -4.6e-05 (inactive).
As to `COc1ccccc1-c1nc(C#N)c(N2CCN(c3ccccc3)CC2)o1`, the cell count in test [1] is 730. Further, the inhibition is -10.2% (inactive) in test [1], -96.9% (inactive) in test [3], 15.8% (inactive) in test [7] and 12% (inactive) in test [8]. The inhibition of aggregation in test [2] is 17% (inactive). Also, the results for the nuclei count in test [2] and in test [3] were 119% and 93.4%, respectively. The fluorescence slope in test [4] was -0.495 (inactive); in test [6], 0.00604 (inactive). In test [5], the NADPH fluorescence slope was 1.8e-05 (inactive).

These data come from PubChem BioAssay.
